Series [1] addresses Voltage-gated inwardly rectifying potassium channel KCNH2 (Homo sapiens, UniProt Q12809). The series is described as follows: Inhibition of human ERG by patch clamp assay. (In general: The patch-clamp technique gives a direct electrical read-out from membranes.)
In series [2] the target is T1, Voltage-dependent T-type calcium channel subunit alpha-1G (Homo sapiens, UniProt O43497). The series is described as follows: Inhibition of T-type calcium channel alpha1G expressed in human HEK293 cells assessed as KCl-induced depolarization at 10 uM after 60 mins by FDSS6000 assay. The class given is cell-based.
T1 sequence (O43497 whole entry): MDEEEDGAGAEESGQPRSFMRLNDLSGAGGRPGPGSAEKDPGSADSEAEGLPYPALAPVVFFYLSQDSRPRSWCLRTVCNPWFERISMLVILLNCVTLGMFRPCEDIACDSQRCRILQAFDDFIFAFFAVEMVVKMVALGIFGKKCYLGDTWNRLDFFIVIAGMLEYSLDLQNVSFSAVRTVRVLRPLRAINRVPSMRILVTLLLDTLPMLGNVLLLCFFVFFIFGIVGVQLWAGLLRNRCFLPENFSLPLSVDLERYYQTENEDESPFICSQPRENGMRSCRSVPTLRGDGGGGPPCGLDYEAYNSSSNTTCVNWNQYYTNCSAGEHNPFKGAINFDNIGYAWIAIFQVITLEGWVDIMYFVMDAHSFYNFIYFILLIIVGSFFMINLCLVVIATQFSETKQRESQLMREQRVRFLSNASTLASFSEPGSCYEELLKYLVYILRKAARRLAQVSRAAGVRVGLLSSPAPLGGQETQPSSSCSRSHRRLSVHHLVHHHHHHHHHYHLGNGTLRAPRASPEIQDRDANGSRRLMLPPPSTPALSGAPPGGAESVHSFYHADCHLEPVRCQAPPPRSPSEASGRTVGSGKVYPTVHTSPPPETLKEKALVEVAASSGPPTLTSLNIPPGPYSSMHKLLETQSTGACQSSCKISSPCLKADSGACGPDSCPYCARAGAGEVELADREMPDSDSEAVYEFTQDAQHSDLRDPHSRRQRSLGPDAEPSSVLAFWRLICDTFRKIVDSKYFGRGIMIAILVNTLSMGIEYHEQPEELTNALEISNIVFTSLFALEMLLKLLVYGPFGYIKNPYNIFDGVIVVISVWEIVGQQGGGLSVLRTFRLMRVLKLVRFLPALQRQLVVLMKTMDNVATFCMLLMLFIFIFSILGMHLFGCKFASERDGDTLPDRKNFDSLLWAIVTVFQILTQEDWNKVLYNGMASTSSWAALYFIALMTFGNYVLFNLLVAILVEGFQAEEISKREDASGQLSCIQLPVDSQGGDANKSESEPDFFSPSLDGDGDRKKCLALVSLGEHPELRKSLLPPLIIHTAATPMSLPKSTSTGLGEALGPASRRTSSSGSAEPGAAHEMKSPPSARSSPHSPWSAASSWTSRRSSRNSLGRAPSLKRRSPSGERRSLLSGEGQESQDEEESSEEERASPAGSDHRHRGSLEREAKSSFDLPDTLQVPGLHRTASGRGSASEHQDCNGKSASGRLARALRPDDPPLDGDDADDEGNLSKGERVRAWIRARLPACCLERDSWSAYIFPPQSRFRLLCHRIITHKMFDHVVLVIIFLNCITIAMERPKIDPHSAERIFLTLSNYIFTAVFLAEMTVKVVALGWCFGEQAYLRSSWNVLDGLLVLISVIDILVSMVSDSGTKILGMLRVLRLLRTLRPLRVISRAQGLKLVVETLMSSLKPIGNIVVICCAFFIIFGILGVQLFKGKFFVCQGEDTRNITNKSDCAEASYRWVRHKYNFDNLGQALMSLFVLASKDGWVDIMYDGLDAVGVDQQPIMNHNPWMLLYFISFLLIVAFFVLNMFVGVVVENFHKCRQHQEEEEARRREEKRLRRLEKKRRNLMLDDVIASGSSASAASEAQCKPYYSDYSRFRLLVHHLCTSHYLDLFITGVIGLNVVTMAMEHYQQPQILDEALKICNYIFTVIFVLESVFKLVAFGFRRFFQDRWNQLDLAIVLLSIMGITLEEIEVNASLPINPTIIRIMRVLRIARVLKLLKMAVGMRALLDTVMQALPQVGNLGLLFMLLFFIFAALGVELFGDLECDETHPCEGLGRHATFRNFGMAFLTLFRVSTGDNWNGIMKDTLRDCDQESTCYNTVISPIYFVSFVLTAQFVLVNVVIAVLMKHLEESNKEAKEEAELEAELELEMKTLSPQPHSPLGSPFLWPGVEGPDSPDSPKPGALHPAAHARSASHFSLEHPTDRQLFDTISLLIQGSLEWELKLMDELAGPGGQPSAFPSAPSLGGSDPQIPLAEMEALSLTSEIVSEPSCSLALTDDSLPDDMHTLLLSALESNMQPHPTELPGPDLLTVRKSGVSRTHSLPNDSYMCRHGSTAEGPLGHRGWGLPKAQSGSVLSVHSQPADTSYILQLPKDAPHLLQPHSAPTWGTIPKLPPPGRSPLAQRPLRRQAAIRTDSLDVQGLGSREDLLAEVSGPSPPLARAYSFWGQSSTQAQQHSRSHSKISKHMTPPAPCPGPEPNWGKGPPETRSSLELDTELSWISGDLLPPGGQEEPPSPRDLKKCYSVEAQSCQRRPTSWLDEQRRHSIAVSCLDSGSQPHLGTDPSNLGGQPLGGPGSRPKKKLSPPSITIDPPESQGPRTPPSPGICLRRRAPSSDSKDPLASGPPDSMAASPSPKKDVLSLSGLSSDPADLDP
For series [3], the system named is Rattus norvegicus. The series is described as follows: Antiallodynic activity in rat spinal nerve ligation model of neuropathic pain assessed as suppression of mechanical allodynia at 100 mg/kg, po after 5 hrs. The class given is functional, organism-based. More on the design: dose 100 mg/kg. Put shortly:
(§1)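 Rats with induced neuropathic pain, dosed orally at 100 mg/kg (n = 5 per group), with gabapentin 100 mg/kg po as reference. Mechanical and cold allodynia were followed over days after nerve injury and hours after dosing. Significance was tested by unpaired t-test (P < 0.05).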

The subject of series [4] is Rattus norvegicus. Put plainly: Antiallodynic activity in rat spinal nerve ligation model of neuropathic pain assessed as inhibition of cold allodynia at 100 mg/kg, po after 5 hrs. The class given is functional, organism-based. More on the design: dose 100 mg/kg. Put shortly: as §1
The nature of series [5]: Metabolic stability in human hepatic microsomes at 1 uM after 60 mins by LC-MS/MS analysis. It counts as ADME, Liver. The note with it: 1 h. Put shortly: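 Human liver microsomes (0.5 mg/ml) with compound (1 μM) in 0.1 M potassium phosphate, pH 7.4, at 37 °C; started with β-NADPH (1.2 mM). Sampled at 0, 5, 15, 30 and 60 min, quenched with acetonitrile containing internal standard, analysed by LC–MS/MS. Reported as % parent remaining; mean of duplicate experiments.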

Series [6] concerns the target T1, Voltage-dependent T-type calcium channel subunit alpha-1G. The series is described as follows: Inhibition of T-type calcium channel alpha1G expressed in human HEK293 cells assessed as KCl-induced depolarization after 60 mins by FDSS6000 assay. It counts as cell-based.

Consider 42 compounds from ChEMBL document CHEMBL1833916, “Synthesis and biological evaluation of 4-piperidinecarboxylate and 4-piperidinecyanide derivatives for T-type calcium channel blockers” (Bioorg Med Chem Lett, 2011).

pIC50: −log10 of the molar value. The source made the active and inactive calls. No cut-off for these calls is given here.

Chain of Voltage-gated inwardly rectifying potassium channel KCNH2 (Q12809 whole entry): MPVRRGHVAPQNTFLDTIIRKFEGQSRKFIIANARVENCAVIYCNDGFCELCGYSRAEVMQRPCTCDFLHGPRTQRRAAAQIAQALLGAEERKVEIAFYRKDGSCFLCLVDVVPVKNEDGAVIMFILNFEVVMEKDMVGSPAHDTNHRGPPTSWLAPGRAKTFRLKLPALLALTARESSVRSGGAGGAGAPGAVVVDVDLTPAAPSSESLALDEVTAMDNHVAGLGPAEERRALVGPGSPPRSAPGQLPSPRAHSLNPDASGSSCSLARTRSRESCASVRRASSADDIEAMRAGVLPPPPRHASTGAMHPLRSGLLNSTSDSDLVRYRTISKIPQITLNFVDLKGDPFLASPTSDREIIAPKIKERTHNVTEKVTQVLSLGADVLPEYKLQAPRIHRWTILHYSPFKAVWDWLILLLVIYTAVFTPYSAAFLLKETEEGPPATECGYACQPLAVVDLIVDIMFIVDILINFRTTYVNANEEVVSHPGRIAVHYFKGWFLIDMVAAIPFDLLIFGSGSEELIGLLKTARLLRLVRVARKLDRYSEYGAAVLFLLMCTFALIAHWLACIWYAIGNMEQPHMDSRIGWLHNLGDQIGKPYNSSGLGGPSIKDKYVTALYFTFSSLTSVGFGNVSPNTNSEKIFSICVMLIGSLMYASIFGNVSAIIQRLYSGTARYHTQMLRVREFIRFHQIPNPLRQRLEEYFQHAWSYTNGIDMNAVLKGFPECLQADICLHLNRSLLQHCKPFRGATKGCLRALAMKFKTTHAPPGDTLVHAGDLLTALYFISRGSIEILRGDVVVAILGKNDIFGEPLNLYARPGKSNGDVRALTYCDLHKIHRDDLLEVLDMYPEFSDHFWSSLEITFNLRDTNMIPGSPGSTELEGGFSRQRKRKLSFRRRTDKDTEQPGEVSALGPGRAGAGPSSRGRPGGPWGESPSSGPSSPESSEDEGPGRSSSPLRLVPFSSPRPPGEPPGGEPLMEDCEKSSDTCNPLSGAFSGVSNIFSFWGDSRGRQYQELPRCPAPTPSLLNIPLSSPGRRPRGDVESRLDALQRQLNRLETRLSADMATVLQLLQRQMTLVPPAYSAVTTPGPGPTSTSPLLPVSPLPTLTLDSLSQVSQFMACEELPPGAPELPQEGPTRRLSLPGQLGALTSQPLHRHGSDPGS

What is called pIC50 is the IC50 on a negative log10 scale, so that one unit is a factor of ten. In general, inhibition refers to the drop in the measured response relative to a control, in per cent. In series [1], `COC(=O)C1(CNC(=O)c2cc(OC)cc(OC)c2)CCN(Cc2ccc(OC)cc2)CC1` had a pIC50 of 6.32. In addition, in series [2], the inhibition turned out to be 59%. In the case of `COc1cc(OC)cc(C(=O)NCC2(C(=O)O)CCN(Cc3ccc(C(F)(F)F)cc3)CC2)c1.Cl`, the outcome in the series on Rattus norvegicus [3] was Active. In addition, in the series on Rattus norvegicus [4], the inhibition result is “Active”. Also, in series [5], the Stability result is on record as “Stable”. Moreover, in series [6], the pIC50 was 5.14. On to `COc1ccccc1CN1CCC(C#N)(CNC(=O)c2cc(Cl)cc(Cl)c2)CC1`, for which, in series [2], the inhibition was determined as 19.3%. The compound `N#CC1(CNC(=O)c2cc(Cl)cc(Cl)c2)CCN(CCc2ccccc2)CC1` showed a pIC50 in series [1] of 6.44. Moreover, the inhibition in series [2] is 71.8%.

As to `NCC1(CC(=O)O)CCCCC1`, in the series with Rattus norvegicus [3], the outcome was Active. Besides, the inhibition entry with Rattus norvegicus [4] was “Active”. For the compound `COC(=O)C1(CNC(=O)c2cc(Cl)cc(Cl)c2)CCN(Cc2cccc(C(F)(F)F)c2)CC1`, in series [2], the inhibition was found to be 72%. In turn, `CC(C)Cc1cc(C(=O)NCC2(C#N)CCN(Cc3ccccc3C(F)(F)F)CC2)nn1-c1ccccc1` had a pIC50 in series [1] of 5.32. In series [2], the inhibition was 45.4%. Turning to `COc1cc(OC)cc(C(=O)NCC2(C#N)CCN(Cc3ccc(C(F)(F)F)cc3)CC2)c1`, the inhibition in series [2] was 13.9%.

Take `COC(=O)C1(CNC(=O)c2cc(OC)cc(OC)c2)CCN(CCc2ccccc2)CC1`: the inhibition in series [2] amounted to 65%. In the case of `COC(=O)C1(CNC(=O)c2cc(Cl)cc(Cl)c2)CCN(Cc2cccc(OC)c2)CC1`, the pIC50 in series [1] is 6.44. Also, the inhibition in series [2] stood at 73%.

In series [1], `CC(C)Cc1cc(C(=O)NCC2(C#N)CCN(CC3=Cc4ccccc4OC3(C)C)CC2)nn1-c1ccccc1` gave a pIC50 of 5.33. Moreover, the inhibition in series [2] was 44.3%. Consider `COC(=O)C1(CNC(=O)c2cc(Cl)cc(Cl)c2)CCN(Cc2ccccc2C(F)(F)F)CC1`, for which the inhibition in series [2] was 44.1%. Same read-out and setting: the value for `COc1cc(OC)cc(C(=O)NCC2(C#N)CCN(Cc3cccc(C(F)(F)F)c3)CC2)c1` was 15.8%.

In the case of `COC(=O)C1(CNC(=O)c2cc(OC)cc(OC)c2)CCN(Cc2ccc(C(F)(F)F)cc2)CC1`, in series [5], the Stability result is recorded as “Unstable”. The pIC50 in series [6] is 5.38. Moreover, in series [2], the inhibition was found to be 64.3%. On to `COC(=O)C1(CNC(=O)c2cc(OC)cc(OC)c2)CCN(CC2=Cc3ccccc3OC2(C)C)CC1`, for which, in series [2], the inhibition came out at 58%. As to `CC(C)Cc1cc(C(=O)NCC2(C#N)CCN(Cc3cccc(C(F)(F)F)c3)CC2)nn1-c1ccccc1`, the inhibition in series [2] was determined as 15.8%. In the case of `COc1ccc(CN2CCC(C#N)(CNC(=O)c3cc(OC)cc(OC)c3)CC2)cc1`, the inhibition in series [2] amounted to 53%. Take `COC(=O)C1(CNC(=O)c2cc(OC)cc(OC)c2)CCN(Cc2ccccc2OC)CC1`: in series [1], the pIC50 is 5.72. The inhibition in series [2] turned out to be 46.8%.

As to `CC1(C)Oc2ccccc2C=C1CN1CCC(C#N)(CNC(=O)c2cc(Cl)cc(Cl)c2)CC1`, in series [2], the inhibition is 13.6%. Regarding `COc1cccc(CN2CCC(C#N)(CNC(=O)c3cc(Cl)cc(Cl)c3)CC2)c1`, the inhibition in series [2] worked out at 8.33%.

`COc1cc(OC)cc(C(=O)NCC2(C#N)CCN(Cc3ccccc3C(F)(F)F)CC2)c1`: the pIC50 in series [1] is 5.32. Besides, the inhibition in series [2] is 45.4%.

Turning to `N#CC1(CNC(=O)c2cc(Cl)cc(Cl)c2)CCN(Cc2cccc(C(F)(F)F)c2)CC1`, the inhibition in series [2] was found to be 8.76%. Consider `N#CC1(CNC(=O)c2cc(Cl)cc(Cl)c2)CCN(Cc2ccc(C(F)(F)F)cc2)CC1`, for which the inhibition in series [2] was determined as 8.7%. `COC(=O)C1(CNC(=O)c2cc(Cl)cc(Cl)c2)CCN(CC2=Cc3ccccc3OC2(C)C)CC1` gave a pIC50 in series [1] of 4.86. Also, the inhibition in series [2] is 33.9%. For `COc1ccc(CN2CCC(C#N)(CNC(=O)c3cc(CC(C)C)n(-c4ccccc4)n3)CC2)cc1`, the inhibition in series [2] came to 53%. Compound `COC(=O)C1(CNC(=O)c2cc(Cl)cc(Cl)c2)CCN(Cc2ccccc2OC)CC1` had a pIC50 in series [1] of 6.80. Besides, the inhibition in series [2] turned out to be 68.5%. `COC(=O)C1(CNC(=O)c2cc(OC)cc(OC)c2)CCN(Cc2ccccc2C(F)(F)F)CC1`: the Stability result in series [5] is “Unstable”. Besides, the pIC50 in series [1] was 5.30. In series [2], the inhibition worked out at 63.6%.

Take `COc1cccc(CN2CCC(C#N)(CNC(=O)c3cc(CC(C)C)n(-c4ccccc4)n3)CC2)c1`: in series [1], the pIC50 is 5.82. Moreover, in series [2], the inhibition came to 60.4%. The compound `COC(=O)C1(CNC(=O)c2cc(OC)cc(OC)c2)CCN(Cc2cccc(OC)c2)CC1` gave a pIC50 in series [1] of 6.51. Further, the inhibition in series [2] stood at 56.2%. For `COC(=O)C1(CNC(=O)c2cc(Cl)cc(Cl)c2)CCN(Cc2ccc(OC)cc2)CC1`, the inhibition in series [2] amounted to 74.5%. In turn, `COc1cc(OC)cc(C(=O)NCC2(C#N)CCN(CC3=Cc4ccccc4OC3(C)C)CC2)c1` had a pIC50 in series [1] of 5.33. The inhibition in series [2] was found to be 44.3%. In series [1], `COc1cc(OC)cc(C(=O)NCC2(C#N)CCN(Cc3ccccc3OC)CC2)c1` had a pIC50 of 6.04. In series [2], the inhibition was determined as 50.9%. Consider `COC(=O)C1(CNC(=O)c2cc(OC)cc(OC)c2)CCN(Cc2cccc(C(F)(F)F)c2)CC1`, for which the Stability entry in series [5] is listed as “Unstable”. For the same compound, the pIC50 in series [1] is 5.55. Moreover, the inhibition in series [2] stood at 72%. For the compound `COc1ccccc1CN1CCC(C#N)(CNC(=O)c2cc(CC(C)C)n(-c3ccccc3)n2)CC1`, the inhibition in series [2] came out at 50.9%. `COC(=O)C1(CNC(=O)c2cc(Cl)cc(Cl)c2)CCN(CCc2ccccc2)CC1`: the inhibition in series [2] was 77.2%. With `COc1ccc(CN2CCC(C#N)(CNC(=O)c3cc(Cl)cc(Cl)c3)CC2)cc1`, the inhibition in series [2] came to 16.1%. As to `N#CC1(CNC(=O)c2cc(Cl)cc(Cl)c2)CCN(Cc2ccccc2C(F)(F)F)CC1`, the inhibition in series [2] was 9.99%. Take `CC(C)Cc1cc(C(=O)NCC2(C#N)CCN(Cc3ccc(C(F)(F)F)cc3)CC2)nn1-c1ccccc1`: in series [2], the inhibition came out at 13.9%.

Turning to `COc1cccc(CN2CCC(C#N)(CNC(=O)c3cc(OC)cc(OC)c3)CC2)c1`, the inhibition in series [2] came to 60.4%.

`COC(=O)C1(CNC(=O)c2cc(Cl)cc(Cl)c2)CCN(Cc2ccc(C(F)(F)F)cc2)CC1`: the pIC50 in series [1] is 6.54. Further, the inhibition in series [2] was determined as 43.3%. For the compound `CC(C)Cc1cc(C(=O)NCC2(C#N)CCN(CCc3ccccc3)CC2)nn1-c1ccccc1`, the inhibition in series [2] is 61.9%. Take `COc1cc(OC)cc(C(=O)NCC2(C#N)CCN(CCc3ccccc3)CC2)c1`: the Stability entry in series [5] is “Unstable”. Moreover, the pIC50 in series [1] was 5.80. Further, in series [2], the inhibition amounted to 61.9%.
